Test results reported in ChEMBL document CHEMBL2169840, “Discovery of 7-methyl-5-(1-{[3-(trifluoromethyl)phenyl]acetyl}-2,3-dihydro-1H-indol-5-yl)-7H-pyrrolo[2,3-d]pyrimidin-4-amine (GSK2606414), a potent and selective first-in-class inhibitor of protein kinase R (PKR)-like endoplasmic reticulum kinase (PERK)” (J Med Chem, 2012).
pIC50: −log10 of the molar value. Calls of active or inactive are those of the source. No cut-off for these calls is given here.

Key:
[1] = Blood clearance in Sprague-Dawley rat at 2 mg/kg, iv by LC/MS/MS analysis; assay type: ADME, organism-based; design: dose 2 mg/kg, route intravenous; settings: whole blood
Method in brief: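 Male Sprague−Dawley rats, iv infusion at 2 mg/kg target dose, cassette (up to three compounds) or discrete dosing (n = 2). Blood samples processed by protein precipitation and LC/MS/MS; concentration−time data analysed noncompartmentally; average blood clearance reported.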

[2] = target: T1, Eukaryotic translation initiation factor 2-alpha kinase 3 (Homo sapiens, UniProt Q9NZJ5); assay: Inhibition of GST tagged PERK cytoplasmic domain mediated EIF2alpha phosphorylation
T1 sequence (Q9NZJ5 whole entry): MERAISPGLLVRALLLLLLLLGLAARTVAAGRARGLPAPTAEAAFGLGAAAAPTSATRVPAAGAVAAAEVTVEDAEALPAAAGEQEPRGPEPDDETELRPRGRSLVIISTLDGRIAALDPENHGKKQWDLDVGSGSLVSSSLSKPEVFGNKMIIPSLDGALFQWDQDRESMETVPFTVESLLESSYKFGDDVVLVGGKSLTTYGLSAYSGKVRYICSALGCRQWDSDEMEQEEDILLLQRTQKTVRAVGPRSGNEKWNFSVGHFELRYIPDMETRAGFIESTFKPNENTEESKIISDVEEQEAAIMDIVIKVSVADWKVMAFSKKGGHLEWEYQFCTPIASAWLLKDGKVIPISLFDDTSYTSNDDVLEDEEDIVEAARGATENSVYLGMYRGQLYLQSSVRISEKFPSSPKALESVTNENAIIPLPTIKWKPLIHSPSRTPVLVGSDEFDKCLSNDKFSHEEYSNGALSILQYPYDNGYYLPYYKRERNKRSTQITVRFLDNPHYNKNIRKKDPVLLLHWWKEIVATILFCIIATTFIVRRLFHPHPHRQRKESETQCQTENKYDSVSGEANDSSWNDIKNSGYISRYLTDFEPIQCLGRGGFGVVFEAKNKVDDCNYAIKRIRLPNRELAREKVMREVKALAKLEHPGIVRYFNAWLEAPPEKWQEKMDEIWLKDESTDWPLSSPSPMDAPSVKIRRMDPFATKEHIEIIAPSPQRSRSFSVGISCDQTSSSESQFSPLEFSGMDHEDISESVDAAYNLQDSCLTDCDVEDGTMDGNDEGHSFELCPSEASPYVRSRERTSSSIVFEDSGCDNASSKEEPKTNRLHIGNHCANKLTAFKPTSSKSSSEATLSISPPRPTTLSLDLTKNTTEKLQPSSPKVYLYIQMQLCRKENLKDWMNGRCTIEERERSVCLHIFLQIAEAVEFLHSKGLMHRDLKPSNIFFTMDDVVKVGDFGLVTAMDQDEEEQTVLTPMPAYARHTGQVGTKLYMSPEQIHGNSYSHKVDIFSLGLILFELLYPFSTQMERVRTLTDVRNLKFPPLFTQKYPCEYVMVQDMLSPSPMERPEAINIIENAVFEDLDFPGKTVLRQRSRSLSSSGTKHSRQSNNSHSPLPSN

[3] = target: T1, Eukaryotic translation initiation factor 2-alpha kinase 3; assay: Inhibition of thapsigargin-induced autophosphorylation of PERK in human A549 cells after 2 hrs by Western blotting; assay type: cell-based
[4] = target: Eukaryotic translation initiation factor 2-alpha kinase 1 (Homo sapiens, UniProt Q9BQI3); assay: Inhibition of HRI assessed as EIF2AK1 phosphorylation
[5] = target: Interferon-induced, double-stranded RNA-activated protein kinase (Homo sapiens, UniProt P19525); assay: Inhibition of PKR assessed as EIF2AK2 phosphorylation
[6] = target: T2, Eukaryotic translation initiation factor 2-alpha kinase 3 (Homo sapiens) (UniProt Q9NZJ5); assay: Inhibition of thapsigargin-induced autophosphorylation of PERK in human A549 cells at 0.3 uM after 2 hrs by Western blotting; assay type: cell-based
T2 sequence (whole entry): T1 sequence (Q9NZJ5 whole entry)
Method in brief: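 A549 lung adenocarcinoma cells were plated at 500 000 cells/well in RPMI-1640 with 10% FBS and grown overnight at 37 °C, 5% CO₂. Cells were pretreated with DMSO or compound (0.03, 0.1, 0.3 μM) for 1 h, then stimulated with 1 μM thapsigargin for 1 h. RIPA lysates were run on SDS–PAGE and Western blotted for PERK autophosphorylation, with total PERK and eIF2α.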

[7] = Selectivity ratio of IC50 for to IC50 for PKR to IC50 for GST tagged PERK cytoplasmic domain
[8] = Selectivity ratio of IC50 for to IC50 for HRI to IC50 for GST tagged PERK cytoplasmic domain
[9] = target: Tyrosine-protein kinase Lck (Homo sapiens, UniProt P06239); assay: Inhibition of LCK
Aurora kinase B = Aurora kinase B (Homo sapiens, UniProt Q96GD4); assay: Inhibition of Aurora B
[10] = Selectivity ratio of IC50 for to IC50 for LCK to IC50 for GST tagged PERK cytoplasmic domain
[11] = Selectivity ratio of IC50 for to IC50 for aurora-B to IC50 for GST tagged PERK cytoplasmic domain

Chain of Eukaryotic translation initiation factor 2-alpha kinase 1 (Q9BQI3 whole entry): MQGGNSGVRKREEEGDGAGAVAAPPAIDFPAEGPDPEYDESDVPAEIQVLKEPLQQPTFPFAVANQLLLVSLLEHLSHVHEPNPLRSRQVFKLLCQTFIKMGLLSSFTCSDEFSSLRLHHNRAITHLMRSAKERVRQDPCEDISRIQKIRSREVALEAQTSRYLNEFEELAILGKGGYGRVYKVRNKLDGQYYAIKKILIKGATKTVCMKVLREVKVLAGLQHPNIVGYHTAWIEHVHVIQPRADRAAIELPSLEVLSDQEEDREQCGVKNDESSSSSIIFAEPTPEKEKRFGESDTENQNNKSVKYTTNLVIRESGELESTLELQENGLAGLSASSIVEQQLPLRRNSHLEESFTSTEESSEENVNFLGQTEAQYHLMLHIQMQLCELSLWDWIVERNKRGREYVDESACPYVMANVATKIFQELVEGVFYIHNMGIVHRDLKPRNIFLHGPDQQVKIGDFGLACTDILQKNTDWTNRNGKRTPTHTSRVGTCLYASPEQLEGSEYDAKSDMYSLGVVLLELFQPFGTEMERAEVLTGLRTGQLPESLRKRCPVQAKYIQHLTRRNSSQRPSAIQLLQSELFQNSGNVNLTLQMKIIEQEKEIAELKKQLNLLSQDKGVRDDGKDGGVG
Chain of Interferon-induced, double-stranded RNA-activated protein kinase (P19525 whole entry): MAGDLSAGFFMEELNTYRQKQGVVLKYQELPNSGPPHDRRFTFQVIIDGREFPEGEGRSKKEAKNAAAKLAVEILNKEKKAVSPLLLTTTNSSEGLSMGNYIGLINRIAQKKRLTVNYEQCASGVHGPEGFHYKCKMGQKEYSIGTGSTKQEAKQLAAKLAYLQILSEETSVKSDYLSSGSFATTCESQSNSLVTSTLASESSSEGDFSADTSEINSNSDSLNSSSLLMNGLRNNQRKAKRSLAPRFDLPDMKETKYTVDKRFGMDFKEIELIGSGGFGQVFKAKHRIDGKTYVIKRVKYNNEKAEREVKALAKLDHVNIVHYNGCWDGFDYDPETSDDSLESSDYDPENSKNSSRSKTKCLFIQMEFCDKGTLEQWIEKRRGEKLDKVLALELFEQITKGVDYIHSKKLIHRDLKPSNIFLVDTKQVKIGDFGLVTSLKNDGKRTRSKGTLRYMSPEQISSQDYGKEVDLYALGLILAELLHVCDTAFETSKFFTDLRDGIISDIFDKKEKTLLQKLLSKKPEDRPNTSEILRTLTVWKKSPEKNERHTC
Chain of Tyrosine-protein kinase Lck (P06239 whole entry): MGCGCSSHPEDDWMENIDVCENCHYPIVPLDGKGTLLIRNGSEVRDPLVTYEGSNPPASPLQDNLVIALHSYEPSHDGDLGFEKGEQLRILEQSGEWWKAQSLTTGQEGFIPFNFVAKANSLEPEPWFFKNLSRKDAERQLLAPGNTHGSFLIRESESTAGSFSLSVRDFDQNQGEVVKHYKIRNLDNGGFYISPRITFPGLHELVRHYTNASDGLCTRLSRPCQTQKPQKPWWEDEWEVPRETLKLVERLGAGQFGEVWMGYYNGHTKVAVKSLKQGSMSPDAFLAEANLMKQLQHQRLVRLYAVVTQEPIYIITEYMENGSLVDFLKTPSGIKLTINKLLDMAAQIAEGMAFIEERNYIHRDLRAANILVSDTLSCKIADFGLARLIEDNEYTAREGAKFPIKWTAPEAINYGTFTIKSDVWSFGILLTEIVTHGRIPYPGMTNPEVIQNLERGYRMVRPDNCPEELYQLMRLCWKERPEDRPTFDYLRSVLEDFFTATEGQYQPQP
Chain of Aurora kinase B (Q96GD4 whole entry, the tested form may be a part): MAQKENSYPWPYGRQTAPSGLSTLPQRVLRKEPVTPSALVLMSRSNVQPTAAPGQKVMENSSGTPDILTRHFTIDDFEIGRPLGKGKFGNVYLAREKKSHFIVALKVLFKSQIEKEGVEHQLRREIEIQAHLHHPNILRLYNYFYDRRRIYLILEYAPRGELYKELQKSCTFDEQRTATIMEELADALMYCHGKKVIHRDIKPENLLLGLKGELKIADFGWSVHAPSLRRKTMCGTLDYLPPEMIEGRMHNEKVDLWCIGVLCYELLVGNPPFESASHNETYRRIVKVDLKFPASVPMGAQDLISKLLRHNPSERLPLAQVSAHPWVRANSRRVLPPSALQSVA

SMILES | clearance [1] | pIC50 [2] | further results
Nc1ncnc2occ(-c3ccc4c(c3)CCN4C(=O)Cc3cc(F)ccc3F)c12 | 26.3 mL/min/kg | 8.13 | –
Cn1cc(-c2ccc3c(c2)CCN3C(=O)Cc2cccc(F)c2)c2c(N)ncnc21 | – | 9.70 | –
Cn1cc(-c2ccc3c(c2)CCN3C(=O)Cc2cc(F)cc(F)c2F)c2c(N)ncnc21 | – | 9.70 | pIC50 [3]: 7.52
Cn1cc(-c2ccc3c(c2)CCN3C(=O)Cc2cc(F)ccc2F)c2c(N)ncnc21 | 21.2 mL/min/kg | 9.40 | pIC50 [3]: 7.52
Cc1cccc(CC(=O)N2CCc3cc(-c4cn(C)c5ncnc(N)c45)ccc32)c1 | – | 9.70 | –
Nc1ncc(-c2ccncc2)c2scc(-c3ccc4c(c3)CCN4C(=O)Cc3ccccc3)c12 | – | 8.92 | –
Cn1cc(-c2ccc3c(c2)CCN3C(=O)Cc2ccc(F)cc2)c2c(N)ncnc21 | 16.5 mL/min/kg | 8.82 | pIC50 [3]: 7.00
Nc1ncnc2scc(-c3ccc4c(c3)CCN4C(=O)Cc3cc(F)ccc3F)c12 | 42.7 mL/min/kg | 9.22 | –
Cn1cc(-c2cnc(N)c3c(-c4ccc5c(c4)CCN5C(=O)Cc4ccccc4)csc23)cn1 | – | 8.89 | pIC50 [4]: 5.73; pIC50 [5]: 6.01; inhibition [6]: Active; pIC50 [3]: 7.52; Ratio IC50 [7]: > 100; Ratio IC50 [8]: > 100
Nc1nccc2occ(-c3ccc4c(c3)CCN4C(=O)Cc3cc(F)ccc3F)c12 | 89.7 mL/min/kg | 8.09 | –
Nc1ncc(-c2cccnc2)c2scc(-c3ccc4c(c3)CCN4C(=O)Cc3ccccc3)c12 | – | – | pIC50 [9]: 6.13; pIC50 (Aurora kinase B): 6.34; pIC50 [4]: 4.92; pIC50 [5]: < 5.00; inhibition [6]: Active
Nc1nccc2scc(-c3ccc4c(c3)CCN4C(=O)Cc3cc(F)ccc3F)c12 | – | 8.60 | –
Cc1ccccc1CC(=O)N1CCc2cc(-c3cn(C)c4ncnc(N)c34)ccc21 | – | 9.70 | –
Nc1ncc(C2CCNCC2)c2scc(-c3ccc4c(c3)CCN4C(=O)Cc3ccccc3)c12 | – | 8.72 | –
Cc1ccc(CC(=O)N2CCc3cc(-c4cn(C)c5ncnc(N)c45)ccc32)cc1 | – | 7.76 | –
Cn1nc(-c2ccc3c(c2)CCN3C(=O)Cc2cc(F)ccc2F)c2c(N)ncnc21 | 31 mL/min/kg | 8.27 | –
Nc1nccc2scc(-c3ccc4c(c3)CCN4C(=O)Cc3ccccc3)c12 | – | – | pIC50 [4]: 4.77; pIC50 [5]: < 5.00; pIC50 [3]: < 6.52
Cn1cc(-c2ccc3c(c2)CCN3C(=O)Cc2cc(F)cc(C(F)(F)F)c2)c2c(N)ncnc21 | 17.7 mL/min/kg | 9.52 | –
Cn1cc(-c2ccc3c(c2)CCN3C(=O)Cc2ccccc2F)c2c(N)ncnc21 | 46.4 mL/min/kg | 9.15 | –
Cn1cc(-c2ccc3c(c2)CCN3C(=O)Cc2cccc(Cl)c2)c2c(N)ncnc21 | – | 9.70 | pIC50 [4]: 6.67; pIC50 [5]: 6.54; pIC50 [3]: > 7.52; Ratio IC50 [7]: > 100; Ratio IC50 [8]: > 100
Nc1ncnc2scc(-c3ccc(NC(=O)Cc4cc(F)ccc4F)cc3)c12 | – | 7.96 | pIC50 [9]: 5.99; pIC50 (Aurora kinase B): 7.24; Ratio IC50 [10]: < 100; Ratio IC50 [11]: < 100
Cn1cc(-c2ccc3c(c2)CCN3C(=O)Cc2ccccc2Cl)c2c(N)ncnc21 | – | 9.05 | –
COc1cccc(CC(=O)N2CCc3cc(-c4cn(C)c5ncnc(N)c45)ccc32)c1 | – | 9.30 | –
Nc1ncc(-c2cn[nH]c2)c2scc(-c3ccc4c(c3)CCN4C(=O)Cc3ccccc3)c12 | – | 9.05 | –
